Where only a bound is given, the exact number is not on record here.

Experiment [1] deals with T1, PIKFYVE (Homo sapiens, UniProt Q9Y2I7). The experiment is described as follows: PIKFYVE inhibition assay. The format is biochemical.
The target of experiment [2] is T1, PIKFYVE. The experiment is described as follows: Lipid kinase competition assay. Conditions: Table 2 / Figure 3 compound series, standard dose-response curve. Type of experiment: binding. In short, it runs like this:
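Competition binding: biotinylated kinase-specific control ligand on streptavidin magnetic beads formed affinity resin. DNA-tagged PIKFYVE, liganded beads and test compound were combined. Bound kinase was eluted and quantified by qPCR of its DNA tag. Kinase amount was plotted against test compound concentration, and Kd was fitted to a standard dose–response curve using the Hill equation.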

T1 sequence (Q9Y2I7 whole entry): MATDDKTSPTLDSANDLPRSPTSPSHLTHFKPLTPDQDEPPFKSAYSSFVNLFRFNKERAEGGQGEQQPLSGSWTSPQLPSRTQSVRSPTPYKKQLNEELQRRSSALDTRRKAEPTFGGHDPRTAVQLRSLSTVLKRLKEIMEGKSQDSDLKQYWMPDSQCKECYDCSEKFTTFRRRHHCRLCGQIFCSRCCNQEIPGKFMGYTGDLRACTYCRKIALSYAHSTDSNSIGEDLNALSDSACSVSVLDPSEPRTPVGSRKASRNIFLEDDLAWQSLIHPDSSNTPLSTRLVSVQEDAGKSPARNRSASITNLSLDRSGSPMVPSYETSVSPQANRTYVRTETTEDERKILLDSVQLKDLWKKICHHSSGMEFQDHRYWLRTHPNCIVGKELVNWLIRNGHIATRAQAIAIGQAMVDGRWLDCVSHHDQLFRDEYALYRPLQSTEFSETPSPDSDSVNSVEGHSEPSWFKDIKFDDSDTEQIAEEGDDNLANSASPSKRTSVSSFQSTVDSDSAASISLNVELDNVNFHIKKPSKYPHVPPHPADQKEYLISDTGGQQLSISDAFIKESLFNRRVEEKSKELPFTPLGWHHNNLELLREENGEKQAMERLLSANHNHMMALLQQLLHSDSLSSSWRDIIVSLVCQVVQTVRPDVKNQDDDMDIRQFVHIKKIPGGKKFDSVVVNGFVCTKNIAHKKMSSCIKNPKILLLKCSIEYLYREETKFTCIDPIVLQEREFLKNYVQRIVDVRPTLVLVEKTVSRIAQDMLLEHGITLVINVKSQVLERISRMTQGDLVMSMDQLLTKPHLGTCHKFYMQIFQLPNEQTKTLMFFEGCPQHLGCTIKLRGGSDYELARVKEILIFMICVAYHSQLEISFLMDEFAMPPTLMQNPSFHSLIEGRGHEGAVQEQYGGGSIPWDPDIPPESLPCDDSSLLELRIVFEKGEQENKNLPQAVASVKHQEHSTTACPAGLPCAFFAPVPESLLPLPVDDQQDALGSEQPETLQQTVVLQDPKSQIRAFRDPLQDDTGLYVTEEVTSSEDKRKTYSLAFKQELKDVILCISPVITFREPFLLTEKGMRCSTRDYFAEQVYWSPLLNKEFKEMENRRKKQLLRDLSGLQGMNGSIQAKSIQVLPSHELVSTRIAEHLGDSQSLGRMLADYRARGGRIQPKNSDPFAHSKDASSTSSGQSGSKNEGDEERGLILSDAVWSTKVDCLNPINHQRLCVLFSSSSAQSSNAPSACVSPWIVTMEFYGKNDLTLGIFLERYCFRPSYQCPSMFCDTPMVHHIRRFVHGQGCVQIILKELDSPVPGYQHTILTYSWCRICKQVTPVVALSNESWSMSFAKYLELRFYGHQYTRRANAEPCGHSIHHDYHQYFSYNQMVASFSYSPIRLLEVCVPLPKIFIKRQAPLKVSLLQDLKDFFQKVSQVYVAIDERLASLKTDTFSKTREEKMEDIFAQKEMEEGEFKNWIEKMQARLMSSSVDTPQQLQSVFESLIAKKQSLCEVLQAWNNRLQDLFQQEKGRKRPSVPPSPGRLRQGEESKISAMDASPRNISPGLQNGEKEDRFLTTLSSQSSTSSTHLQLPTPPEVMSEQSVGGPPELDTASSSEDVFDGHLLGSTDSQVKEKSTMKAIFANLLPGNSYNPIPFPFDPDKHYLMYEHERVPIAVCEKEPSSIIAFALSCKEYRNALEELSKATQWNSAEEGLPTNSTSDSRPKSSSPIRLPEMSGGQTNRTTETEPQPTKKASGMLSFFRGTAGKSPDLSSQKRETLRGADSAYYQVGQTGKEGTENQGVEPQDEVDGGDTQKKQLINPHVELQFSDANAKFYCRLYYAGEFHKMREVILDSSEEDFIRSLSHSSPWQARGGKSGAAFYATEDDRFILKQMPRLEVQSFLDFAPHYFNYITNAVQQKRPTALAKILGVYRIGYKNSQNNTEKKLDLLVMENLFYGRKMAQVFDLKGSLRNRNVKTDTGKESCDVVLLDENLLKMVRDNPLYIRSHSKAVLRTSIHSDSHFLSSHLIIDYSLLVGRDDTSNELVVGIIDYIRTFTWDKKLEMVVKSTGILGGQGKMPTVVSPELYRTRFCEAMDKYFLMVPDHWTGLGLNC

At PIKFYVE [1], `CCOC(=O)c1[nH]c2ccc(OC)cc2c1/C=C/C(=O)c1ccncc1` [2l, (E)-Ethyl 5-Methoxy-3-(3-oxo-3-(pyridin-4-yl)prop-1-en-1-yl)-[1H]-indole-2-carboxylate] gave an IC50 of 0.446 µM. This molecule returned a Kd on PIKFYVE [2] above 0.5 µM.

A word on the IC50: it is the midpoint of a concentration-inhibition curve. A lower IC50 goes with greater potency in that assay. By Kd is commonly meant a measure of binding affinity in units of concentration. A high value points to lower affinity.
